# Source: PubChem
# In the library only some 4.9% were active in any assay of this set; here they are far more common.
# FLuc stim CS = affects firefly luciferase, flagging false hits in luciferase stimulation screens; P08659; ATPlite luciferase biochemical, luminescence, 10 min; 0 = ATP-free wells, 1 = DMSO control; activation factor at 10 µM; 200,000 tested, under 10 active; AID 1027;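 active = luciferase activation factor, scaled between plate controls, of at least 2 with compound at 10 µM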
# Target sequence (P08659 whole entry, looked up): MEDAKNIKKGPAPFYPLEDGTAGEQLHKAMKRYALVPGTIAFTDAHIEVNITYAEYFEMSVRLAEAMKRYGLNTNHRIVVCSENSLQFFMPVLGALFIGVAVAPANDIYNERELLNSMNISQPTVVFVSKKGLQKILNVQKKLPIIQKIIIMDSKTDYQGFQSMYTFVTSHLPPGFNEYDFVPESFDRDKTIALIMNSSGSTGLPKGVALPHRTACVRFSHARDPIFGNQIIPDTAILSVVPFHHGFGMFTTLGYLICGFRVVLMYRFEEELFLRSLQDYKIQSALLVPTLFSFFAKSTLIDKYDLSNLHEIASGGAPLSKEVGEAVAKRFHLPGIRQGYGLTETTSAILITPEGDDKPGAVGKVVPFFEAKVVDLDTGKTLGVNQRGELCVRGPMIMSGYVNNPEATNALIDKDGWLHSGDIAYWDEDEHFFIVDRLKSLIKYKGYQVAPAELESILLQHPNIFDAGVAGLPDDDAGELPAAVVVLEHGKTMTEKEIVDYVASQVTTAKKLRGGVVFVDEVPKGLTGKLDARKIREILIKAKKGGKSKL
#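 Material: Luciferase/luciferin reagent mix | Doses: Test compounds dosed from 2 mM stocks in 100% DMSO | Timing: 10 min incubation after luciferase reagent addition, room temperature | Measured by: Luminescence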
# STAT3 blocker = reduces IL-6 driven STAT3 reporter signal | U3A cells, IL-6 STAT3-luciferase reporter, luminescence; host cell line lacks STAT1 | inhibition, % at 5.5 µM | hit rate 0.89% among 190,000 | AID 862;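 active = inhibition above the mean inhibition across all screened compounds plus 3 SD, cut at about 44% in these data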;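 also: 0% = DMSO only wells and 100% = 100 µM nifuroxazide control wells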
# STAT1 blocker = inhibitors of IFN-gamma induced STAT1 signaling | NIH 3T3 STAT1-luciferase reporter, luminescence | AID 920 | inhibition, % at 5.5 µM | hit rate 0.35% among 200,000;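 active = inhibition above a set limit, the mean inhibition across all tested compounds plus 3 SD, cut at about 34% in these data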;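 also: 0% = IFN-gamma with DMSO and 100% = IFN-gamma with 300 µM nifuroxazide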
# STAT1 act-1 = increases IFN-gamma driven STAT1 reporter signal. NIH 3T3 STAT1-luciferase reporter, luminescence; 100% = IFN-gamma alone, no compound. hit rate 2.6% among 200,000. AID 932. activation (% of control), % at 5.5 µM;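 active = activation above the screen-wide mean activation plus 3 SD, cut at about 130% in these data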;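 also: raw ratio to IFN-gamma control signal so 100% means no change and 0% no light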
# FLuc inh counter = inhibits firefly luciferase, flagging false hits in luciferase inhibition screens; P08659; ATPLite firefly luciferase biochemical luminescence, 10 min; inhibition, % at 10 µM; hit rate 1.5% among 200,000;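 active = inhibition above about 50% when tested at 10 µM, limit read from the data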
# STAT3 act-1 = activators of IL-6 induced STAT3 signaling; activation (% of control), % at 5.6 µM; hit rate 0.91% among 190,000; U3A cells, IL-6 STAT3-luciferase reporter, luminescence; 100% = signal with IL-6 EC80 alone;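 active = activation above the screen-wide mean of compound activation plus 3 SD, cut at about 130% in these data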;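 also: 0% = background luminescence of wells with medium and substrate only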
#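 Material: STAT3-luciferase reporter U3A cells; Probe or stimulus: IL-6 (33 ng/mL); Incubation: compound pre-incubation 1 h before IL-6, then 6 h stimulation at 37 °C; Technique: luminescence from STAT3-driven luciferase reporter; Evaluation: % activation versus median of IL-6-stimulated wells; Controls: IL-6-only high control.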
# STAT3 act-2 = confirmation of STAT3 signaling activators; shares compounds with STAT3 act-1; U3A STAT3-luciferase reporter, IL-6 potentiation, luminescence; U3A cells lack STAT1; 100 means same as IL-6 alone; potentiation (% of control), % at 5.7 µM; hit rate 64% among 1,200; AID 1267;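 active = percent activation of the STAT3 luciferase reporter above a set limit taken from the earlier primary screen, cut at about 130% in these data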;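 also: 0% = background signal of medium plus substrate and 100% = median of IL-6 with DMSO wells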
# NFkB act 2 = counter-screen for STAT3 activators: NF-kappaB activation. shares compounds with STAT3 act-1. AID 1309. activation (% of control), % at 5.7 µM. hit rate 11% among 1,200. human cells, NF-kappaB reporter activation; in the data active = activation above about 120%;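 also: reporter induced by TNF-alpha stimulation; 100% = median of stimulated DMSO wells and 0% = no signal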
# STAT1 act-2 = STAT1 activation in STAT3 activator counter-screen; hit rate 13% among 1,200; shares compounds with STAT3 act-1; activation (% of control), % at 5.7 µM; NIH 3T3 STAT1-luciferase reporter, IFN-gamma, luminescence;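 active = activation above the solvent-only control well mean plus 3 SD, set per screening run, cut at about 120% in these data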;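 also: 100% = IFN-gamma with DMSO median signal so 100% means no change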
# Numbers without * were called inactive; . = no result given.
SMILES,FLuc stim CS,STAT3 blocker,STAT1 blocker,STAT1 act-1,FLuc inh counter,STAT3 act-1,STAT3 act-2,NFkB act 2,STAT1 act-2
Cc1ccc(C2CCN(C(=O)Nc3ccccc3)C2)cc1 (stereo not given),0.7,6,-28,125,34,98,.,.,.
Cc1cccc(C2c3[nH]c4ccccc4c3CCN2C(=O)c2cc(CC(C)C)nc(C)n2)n1 (stereo not given),1,-42,7,93,-5,153*,151*,109,102
COc1cc(C2SCC(=O)N2c2nnc(C34CC5CC(CC(C5)C3)C4)s2)cc(OC)c1OC (stereo not given),1,-58,1,99,-3,165*,142*,108,111
CCOC(=O)C1=NN(c2ccccc2)C(c2ccccc2)CC1=O (stereo not given),1,-44,-5,106,-3,138*,113,100,98
Cn1cccc1/C=C1\CC(C(C)(C)C)C/C(=C\c2cccn2C)C1=O (stereo not given),1,14,-2,102,0,91,.,.,.
Cc1ccc(C(=O)NS(=O)(=O)c2ccc(N=NN(C)C)cc2)cc1,1,8,1,98,4,97,.,.,.
Cc1ccc(C)c(SCC(=O)OC/C(O)=C(\C#N)c2nc3ccccc3[nH]2)c1,1,-51,10,91,-5,146*,150*,111,91
COc1cccc(-c2cc(C(=O)N3CCN(C(c4ccccc4)c4ccccc4)CC3)no2)c1,1.1,13,2,98,-6,97,.,.,.
O=S(=O)(Nc1ccc2cn[nH]c2c1)c1ccc(Cl)s1,1.1,-49,0,100,-5,138*,122,97,95
O/N=C/c1ccccc1OCc1ccccc1Cl,1.1,20,3,97,-9,92,.,.,.
C/C(=N\N1CCN(C2c3ccccc3-c3ccccc32)CC1)c1cccnc1,1,12,-5,105,-4,95,.,.,.
CC(=O)c1cc(F)ccc1OCC(=O)N1CCN(c2ccc(F)cc2)CC1,1.1,9,3,98,-5,99,.,.,.
CCCCCC1=CCC/C1=N\NC(=O)c1ccc2c(c1)OCO2,1,0,-1,101,-1,103,.,.,.
Cc1ccc(C(=O)C(OC(=O)c2cnccn2)c2ccccc2)cc1 (stereo not given),1,-1,-4,102,1,103,.,.,.
Cc1nc2ccc(Br)cn2c1C(=O)N/N=C\c1ccccc1[N+](=O)[O-],1,-50,7,92,-2,148*,132,97,102
O=C(CSc1ccc(Br)cc1)N1CCN(C(=O)c2ccco2)CC1,1.1,-2,-2,101,-7,104,.,.,.
CCn1cc([N+](=O)[O-])c(C(=O)N2N=C(c3ccc4ccccc4c3)CC2c2ccccc2O)n1 (stereo not given),1,-58,-8,104,-5,151*,138*,102,102
Brc1ccccc1-c1nnc(COc2cccc3cccnc23)o1,1,1,-1,101,-2,103,.,.,.
CCOc1cc(C(=O)Nc2ccc(S(=O)(=O)NC3=NCCCCC3)cc2)cc(OCC)c1OCC,1,19,2,97,-3,92,.,.,.
COc1ccc(CCNC(=O)CCCn2c(SCC(N)=O)nc3cc4c(cc3c2=O)OCO4)cc1OC,1,5,-7,106,2,100,.,.,.
O=C(OCc1nc2ccccc2s1)c1cnccn1,0.9,-37,-17,115,12,136*,146*,119,140*
N#CC1=C(N)Oc2n[nH]c(-c3cccs3)c2C1c1cccs1 (stereo not given),1,-89,24,78,-3,176*,114,116,72
CCCCCOP(=O)(OCCCCC)C1(NS(=O)(=O)c2ccccc2)C=CC(=O)c2ccccc21 (stereo not given),1.1,-46,-8,107,-8,137*,120,108,104
CC(=O)N1CCN(Cc2nc3cc(NC(=O)Nc4ccccc4)ccc3n2C)CC1,1,14,-6,106,-3,93,.,.,.
COc1ccc(S(=O)(=O)Nc2nc3ccccc3s2)cc1OC,1,-56,-2,102,-3,154*,142*,100,94
SMILES,FLuc stim CS,STAT3 blocker,STAT1 blocker,STAT1 act-1,FLuc inh counter,STAT3 act-1,STAT3 act-2,NFkB act 2,STAT1 act-2
CC(=O)Nc1sc(N/N=C\c2ccccc2)nc1-c1cccs1,0.9,-48,-4,104,10,140*,177*,107,114
Cc1nn(CCC(=O)NNC(=S)Nc2ccc([N+](=O)[O-])cc2)c(C)c1[N+](=O)[O-],1.1,-47,4,95,-7,140*,136*,104,102
CCOC(=O)/C(C#N)=C/c1c[nH]c2ccccc12,0.9,-34,-20,118,6,129,.,.,.
COc1ccc(Nc2nc(C)cc(C)c2C#N)cc1,1,-44,0,100,1,137*,150*,107,112
Cn1cnnc1SC/C(O)=C(\C#N)c1nc2ccccc2[nH]1,1,-4,7,94,-1,103,.,.,.
O=C(Nc1ccc2c(c1)oc1ccccc12)C1CC1,0.9,-45,-19,118,10,143*,142*,131*,134*
CCN(CC)S(=O)(=O)c1ccc(-c2nnc3sc4cccc(C)c4n23)cc1,1,-54,4,96,-4,148*,160*,110,107
Clc1ccc(CSc2nnc(-c3ccc4c(c3)OCO4)o2)cc1,1,-1,-8,103,-3,101,.,.,.
Fc1ccccc1NC(=S)N1CCCCC1,1,-10,-6,105,0,111,.,.,.
O=C(c1cc[n+]([O-])cc1)N1CCc2c([nH]c3ccccc23)C1c1ccccc1Cl (stereo not given),1,-83,10,89,-1,176*,155*,100,91
Cc1nc2c(oc3ccccc32)c(=O)o1,1,-88,-2,102,5,174*,159*,116,107
O=C(NC(=S)NCc1cccnc1)c1cccc2ccccc12,1.1,-26,10,90,-5,129,.,.,.
